As a reminder, the inhibition is the relative decrease from the control value, in per cent. As a reminder, the IC50 is the point on the concentration scale where inhibition reaches its midpoint.

What all share (type): functional
The nature of assay [1]: Antagonist activity at nicotinic acetylcholine receptor in rat striatal slices assessed as inhibition of S-(-)-nicotine-induced [3H]dopamine release at 100 nM relative to control. In a few lines: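 Probe assay on superfused rat striatal slices: 100 nM analog against 10 μM S-(−)-nicotine-evoked [3H]DA release. Inhibition is expressed as a percentage of the nicotine response without analog, i.e. the fractional release evoked under control conditions. Each value comes from at least 3 independent experiments, each in duplicate (n = 3 rats/analog).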

Assay [2] in a line: Antagonist activity at nicotinic acetylcholine receptor in rat striatal slices assessed as inhibition of S-(-)-nicotine-induced [3H]dopamine release. In a few lines: (§1)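 Superfused rat striatal slices were stimulated with 10 μM S-(−)-nicotine, with analog present across 1 nM to 10 μM. Evoked [3H]DA overflow was expressed as a percent of tissue [3H] content and compared with nicotine alone. IC50 and Imax came from iterative nonlinear least-squares curve fitting, using 4-6 independent experiments.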

Assay [3] can be described thus: Antagonist activity at nicotinic acetylcholine receptor in rat striatal slices assessed as inhibition of S-(-)-nicotine-induced [3H]dopamine release relative to control. In a few lines: as §1

SMILES strings stand for the structures.

Take `Cc1ccc[n+](CCCC#Cc2cc(C#CCCC[n+]3cccc(C)c3)cc(C#CCCC[n+]3cccc(C)c3)c2)c1.[Br-].[Br-].[Br-]`: the inhibition at 0.1 µM in assay [1] was 40%. For the same compound, in assay [2], the IC50 came out at 0.2 nM. For the same compound, the Imax in assay [3] came out at 67%.

For `Cc1ccc[n+](CCCCCCCCCCCC[n+]2cccc(C)c2)c1.[Br-].[Br-]`, the concentration for half-maximal inhibition (IC50) in assay [2] was found to be 2 nM. For the same compound, in assay [3], the Imax was found to be 78%.

Regarding `CN(CCCC#Cc1cc(C#CCCCN(C)[C@@]2(C)[C@@H]3CC[C@@H](C3)C2(C)C)cc(C#CCCCN(C)[C@@]2(C)[C@@H]3CC[C@@H](C3)C2(C)C)c1)[C@@]1(C)[C@@H]2CC[C@@H](C2)C1(C)C`, the inhibition at 0.1 µM in assay [1] is 73%. Further, in assay [2], the concentration for half-maximal inhibition (IC50) was found to be 107 nM. In assay [3], the Imax is 62%.

Take `CC1(C)CCCC(C)(C)N1CCCCCCCCCCCCCN1C(C)(C)CCCC1(C)C`: in assay [1], the inhibition at 0.1 µM came out at 56%. For the same compound, in assay [2], the IC50 was 2.2 nM. Moreover, in assay [3], the Imax stood at 87%.

With `CN(CCCCCCCCCCCN(C)[C@@]1(C)[C@@H]2CC[C@@H](C2)C1(C)C)[C@@]1(C)[C@@H]2CC[C@@H](C2)C1(C)C`, the inhibition at 0.1 µM in assay [1] is 35%. Also, in assay [2], the half-inhibitory concentration (IC50) amounted to 319 nM. Besides, the Imax in assay [3] worked out at 90%.

With `CC1(C)CCCC(C)(C)N1CCCCCCCCCCCCN1C(C)(C)CCCC1(C)C`, the inhibition at 0.1 µM in assay [1] is 36%.

For the compound `CC1(C)CCCC(C)(C)N1CCCCCCCCCCCN1C(C)(C)CCCC1(C)C`, the inhibition at 0.1 µM in assay [1] is 22%.

`CC1(C)CCCC(C)(C)N1CCCCCCCCN1C(C)(C)CCCC1(C)C`: the inhibition at 0.1 µM in assay [1] amounted to 18%.

As to `CC1(C)CCCC(C)(C)N1CCCCCCCCCCN1C(C)(C)CCCC1(C)C`, in assay [1], the inhibition at 0.1 µM is 5%.

With `CN(CCCCCCCCCCCCCN(C)[C@@]1(C)[C@@H]2CC[C@@H](C2)C1(C)C)[C@@]1(C)[C@@H]2CC[C@@H](C2)C1(C)C`, in assay [1], the inhibition at 0.1 µM was determined as 52%. Besides, the IC50 in assay [2] is 46 nM. Further, in assay [3], the Imax came out at 83%.

Values taken from ChEMBL document CHEMBL1156859, “Novel bis-2,2,6,6-tetramethylpiperidine (bis-TMP) and bis-mecamylamine antagonists at neuronal nicotinic receptors mediating nicotine-evoked dopamine release” (Bioorg Med Chem Lett, 2010).
